# Assay results reported in ChEMBL document CHEMBL1137299, “Elucidation of the bioactive conformation of the N-substituted trans-3,4-dimethyl-4-(3-hydroxyphenyl)piperidine class of mu-opioid receptor antagonists” (J Med Chem, 2006).
# Assays:
# [1] = molecular target: T1, Delta-type opioid receptor (Homo sapiens, UniProt P41143); experiment: Displacement of [3H]diprenorphine from human cloned delta opioid receptor expressed in CHO cells; type: cell-based
# Mu-type opioid receptor [2] = molecular target: T2, Mu-type opioid receptor (Homo sapiens, UniProt P35372); experiment: Displacement of [3H]diprenorphine from human cloned mu opioid receptor expressed in CHO cells; type: cell-based
# [3] = molecular target: T3, Kappa-type opioid receptor (Homo sapiens, UniProt P41145); experiment: Displacement of [3H]diprenorphine from human cloned kappa opioid receptor expressed in CHO cells; type: cell-based
# Mu-type opioid receptor [4] = molecular target: T2, Mu-type opioid receptor; experiment: Antagonist activity against human cloned mu opioid receptor expressed in CHO cells assessed as inhibition of loperamide-stimulated [35S]GTP-gamma-S binding; type: functional, cell-based
# [5] = molecular target: T3, Kappa-type opioid receptor; experiment: Antagonist activity against human cloned kappa opioid receptor expressed in CHO cells assessed as inhibition of […]-stimulated [35S]GTPgammaS binding; type: functional, cell-based
# [6] = molecular target: T1, Delta-type opioid receptor; experiment: Antagonist activity against human cloned delta opioid receptor expressed in CHO cells assessed as inhibition of […]-stimulated [35S]GTP-gamma-S binding; type: functional, cell-based
# Method in brief: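 In receptor-expressing CHO membranes (50-100 µg protein), antagonist was added to mixtures containing […] agonist. Incubated 1 h at room temperature, then centrifuged; bound radioactivity was counted by scintillation.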
# [7] = molecular target: T1, Delta-type opioid receptor; experiment: Inhibition of [3H]diprenorphine binding to human cloned delta opioid receptor expressed in CHO cells at 10 uM; type: cell-based
# Method in brief: (§1)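 Membranes from CHO cells stably expressing human δ, κ or μ receptor (10-80 µg protein) incubated with [3H]diprenorphine (0.5-1.0 nM) and competitor at 10 µM. Buffer: 50 mM Tris-HCl pH 7.8, 1 mM EGTA, 5 mM MgCl2, protease inhibitors. 60 min at room temperature, then GF/B filtration and scintillation counting. Nonspecific binding was defined with 10 µM naloxone. Read-out was % inhibition of specific binding.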
# Mu-type opioid receptor [8] = molecular target: T2, Mu-type opioid receptor; experiment: Agonist activity at human cloned mu opioid receptor expressed in CHO cells assessed as stimulation of [35S]GTP-gamma-S binding; type: functional, cell-based
# Method in brief: (§2)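 CHO membranes expressing the relevant human receptor (50-100 µg protein) were exposed to a concentration series of agonist. Incubated 1 h at room temperature, centrifuged, and bound label counted. Potency and efficacy were assessed from stimulation.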
# [9] = molecular target: T3, Kappa-type opioid receptor; experiment: Partial agonist activity at human cloned kappa opioid receptor expressed in CHO cells assessed as stimulation of [35S]GTP-gamma-S binding; type: functional, cell-based; method in brief: as §2
# [10] = molecular target: T1, Delta-type opioid receptor; experiment: Agonist activity at human cloned delta opioid receptor expressed in CHO cells assessed as stimulation of [35S]GTP-gamma-S binding; type: functional, cell-based; method in brief: as §2
# Mu-type opioid receptor [11] = molecular target: T2, Mu-type opioid receptor; experiment: Inhibition of [3H]diprenorphine binding to human cloned mu opioid receptor expressed in CHO cells at 10 uM; type: cell-based; method in brief: as §1
# [12] = molecular target: T3, Kappa-type opioid receptor; experiment: Inhibition of [3H]diprenorphine binding to human cloned kappa opioid receptor expressed in CHO cells at 10 uM; type: cell-based; method in brief: as §1
# T1 sequence (P41143 whole entry): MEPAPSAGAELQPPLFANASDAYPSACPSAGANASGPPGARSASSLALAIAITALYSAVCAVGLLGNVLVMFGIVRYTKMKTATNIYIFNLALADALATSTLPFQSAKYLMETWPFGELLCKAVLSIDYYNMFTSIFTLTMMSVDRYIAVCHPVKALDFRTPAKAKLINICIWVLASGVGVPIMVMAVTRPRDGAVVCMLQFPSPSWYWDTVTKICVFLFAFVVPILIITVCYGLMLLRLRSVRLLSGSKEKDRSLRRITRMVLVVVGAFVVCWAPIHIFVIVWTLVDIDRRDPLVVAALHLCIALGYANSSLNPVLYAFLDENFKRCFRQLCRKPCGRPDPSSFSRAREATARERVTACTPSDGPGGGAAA
# T2 sequence (P35372 whole entry): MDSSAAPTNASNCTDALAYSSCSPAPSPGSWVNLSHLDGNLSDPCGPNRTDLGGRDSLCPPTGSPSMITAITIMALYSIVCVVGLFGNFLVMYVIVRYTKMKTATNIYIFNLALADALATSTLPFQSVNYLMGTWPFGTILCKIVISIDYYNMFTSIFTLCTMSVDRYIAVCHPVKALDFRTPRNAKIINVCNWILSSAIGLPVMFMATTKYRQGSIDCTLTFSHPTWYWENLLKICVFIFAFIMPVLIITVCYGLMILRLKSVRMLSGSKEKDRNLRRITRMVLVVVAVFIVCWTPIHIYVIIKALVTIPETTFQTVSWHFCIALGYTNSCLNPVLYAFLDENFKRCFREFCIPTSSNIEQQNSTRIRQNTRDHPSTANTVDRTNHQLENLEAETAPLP
# T3 sequence (P41145 whole entry): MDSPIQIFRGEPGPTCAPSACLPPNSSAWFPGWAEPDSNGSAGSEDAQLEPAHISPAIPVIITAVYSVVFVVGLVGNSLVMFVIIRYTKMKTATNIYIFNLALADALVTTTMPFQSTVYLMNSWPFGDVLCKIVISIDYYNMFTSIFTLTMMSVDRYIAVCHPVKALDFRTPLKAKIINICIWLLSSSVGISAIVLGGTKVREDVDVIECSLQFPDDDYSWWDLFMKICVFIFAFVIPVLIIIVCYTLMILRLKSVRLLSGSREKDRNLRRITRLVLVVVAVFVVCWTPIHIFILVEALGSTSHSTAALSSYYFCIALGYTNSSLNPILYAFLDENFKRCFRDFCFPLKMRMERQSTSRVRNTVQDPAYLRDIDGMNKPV
smiles,measurement,setting,value
C[C@H]1[C@H]2CC[C@@H](c3ccccc3)CN2CC[C@@]1(C)c1cccc(O)c1,Ki,[1],280 nM
same,Ki,Mu-type opioid receptor [2],37 nM
same,Ki,[3],16 nM
same,IC50,Mu-type opioid receptor [4],120 nM
C[C@H]1[C@@H]2CCCCN2CC[C@@]1(C)c1cccc(O)c1,Ki,[1],220 nM
same,Ki,Mu-type opioid receptor [2],120 nM
same,Ki,[3],69 nM
same,IC50,Mu-type opioid receptor [4],1000 nM
C[C@H]1CN2C[C@H](c3ccccc3)CC[C@H]2C[C@@]1(C)c1cccc(O)c1,IC50,[5],1.2 nM
same,IC50,[6],16 nM
same,Ki,[1],31 nM
same,Ki,Mu-type opioid receptor [2],0.62 nM
same,IC50,Mu-type opioid receptor [4],0.54 nM
C[C@H]1CN2C[C@H](c3ccccc3)CC[C@@H]2C[C@@]1(C)c1cccc(O)c1,Ki,[1],900 nM
same,Ki,Mu-type opioid receptor [2],110 nM
same,Ki,[3],430 nM
same,IC50,Mu-type opioid receptor [4],210 nM
C[C@H]1CN2C[C@@H](c3ccccc3)CC[C@H]2C[C@@]1(C)c1cccc(O)c1,Ki,Mu-type opioid receptor [2],110 nM
same,Ki,[3],440 nM
same,inhibition,[7],51%
same,IC50,Mu-type opioid receptor [4],110 nM
C[C@H]1[C@@H]2CC[C@@H](c3ccccc3)CN2CC[C@@]1(C)c1cccc(O)c1,Ki,[1],2.1 nM
same,Ki,Mu-type opioid receptor [2],0.9 nM
same,Ki,[3],65 nM
same,EC50,Mu-type opioid receptor [8],53 nM
same,EC50,[9],200 nM
same,EC50,[10],55 nM
C[C@H]1[C@H]2CCCCN2CC[C@@]1(C)c1cccc(O)c1,inhibition,Mu-type opioid receptor [11],43%
same,Ki,[3],520 nM
same,inhibition,[7],47%
C[C@H]1[C@H]2CC[C@H](c3ccccc3)CN2CC[C@@]1(C)c1cccc(O)c1,Ki,[1],25 nM
same,Ki,Mu-type opioid receptor [2],26 nM
same,Ki,[3],35 nM
same,IC50,Mu-type opioid receptor [4],190 nM
C[C@H]1[C@@H]2CC[C@H](c3ccccc3)CN2CC[C@@]1(C)c1cccc(O)c1,Ki,[1],190 nM
same,Ki,Mu-type opioid receptor [2],73 nM
same,Ki,[3],100 nM
same,IC50,Mu-type opioid receptor [4],150 nM
C[C@H]1CN2C[C@@H](c3ccccc3)CC[C@@H]2C[C@@]1(C)c1cccc(O)c1,Ki,Mu-type opioid receptor [2],430 nM
same,Ki,[3],1400 nM
same,inhibition,[7],49%
C[C@H]1CN2CCCC[C@H]2C[C@@]1(C)c1cccc(O)c1,Ki,Mu-type opioid receptor [2],940 nM
same,inhibition,[12],44%
same,inhibition,[7],37%
C[C@H]1CN2CCCC[C@@H]2C[C@@]1(C)c1cccc(O)c1,Ki,Mu-type opioid receptor [2],710 nM
same,Ki,[3],520 nM
same,inhibition,[7],40%
